Measurements: the array DNA melting data of Ke et al. (doi:10.1101/2024.01.08.574731)

How the values were obtained:
[1] = folding enthalpy; higher = less favourable; fluorescence melt of hairpins on a sequencing array, two-state fit; settings: sodium 0.088 M
In short: (§1)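 Melting temperature and folding enthalpy were derived from bootstrapped two-state fits. The fitted temperatures were raised by 9.35 °C to agree with UV melts, and four replicates were combined by inverse variance. The underlying data were Cy3 fluorescence images of library hairpins, with annealed Cy3 and quencher oligos, on a sequenced MiSeq flow cell in 50 mM Na-HEPES pH 8.0, 25 mM NaCl, taken in 2.5 °C steps up to 60 °C, normalised to pre-quench Cy3 and to control constructs.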

[2] = melting temperature; fluorescence melt of hairpins on a sequencing array, two-state fit, raised by 9.35 °C to match UV melts; settings: sodium 0.088 M
In short: as §1

| Sequence | folding enthalpy [1] [kcal/mol] | Tm [2] [°C] |
| --- | --- | --- |
| GGCACCGGAAACGGCACC ((..(((....)))..)) | -15.8 | 30.9 |
| GGCACCGGAAACGGCGCC (((.(((....))).))) | -52.6 | 61.2 |
| GGCACTCGAAAGAGCGCC (((.(((....))).))) | -53 | 59.3 |
| GGCAGAGGAAACTCTGTC (.(((((....))))).) | -30.7 | 49.7 |
| GGCAGATCGAAAGATGCC (((..(((....)))))) | -26.8 | 49.4 |
| GGCAGCCCGAAAGGGGCC (((..(((....)))))) | -13.3 | 50.7 |
| GGCAGCGAAAGCTATGCC ((((((....)))..))) | -28.7 | 55.3 |
| GGCAGCGAAAGCTCCGCC ((((((....)))..))) | -19.2 | 56 |
| GGCAGCGAAAGCTCGGCC ((((((....)))..))) | -17.7 | 53.5 |
| GGCAGCGAAAGCTTAGCC ((((((....)))..))) | -25.7 | 51.7 |
| GGCAGCGGAAACGCCACC ((..(((....)))..)) | -13.9 | 36.6 |
| GGCAGCGGAAACGCCGCC (((.(((....))).))) | -31.3 | 61.5 |
| GGCAGCTCGAAAGAGGCC (((..(((....)))))) | -17.4 | 47.3 |
| GGCAGGCGAAAGCCCGCC (((.(((....))).))) | -22.8 | 66.2 |
| GGCAGTCGAAAGACCGCC (((.(((....))).))) | -35 | 58 |
| GGCATAACGAAAGTTGCC (((..(((....)))))) | -26 | 50.8 |
| GGCATACGAAAGTAAGCC (((.(((....))).))) | -37.1 | 54 |
| GGCATCACGAAAGTGGCC (((..(((....)))))) | -21.9 | 48.2 |
| GGCATCGAAAGATGTGCC ((((((....)))..))) | -17.8 | 46.4 |
| GGCATCGCGAAAGCGGCC (((..(((....)))))) | -17.4 | 54.9 |
| GGCATCGGAAACGACGCC (((.(((....))).))) | -42.1 | 52.3 |
| GGCATGCGAAAGCAAGCC (((.(((....))).))) | -27.8 | 65.4 |
| GGCATGCGAAAGCACGCC (((.(((....))).))) | -27.3 | 63.4 |

| Sequence | folding enthalpy [1] [kcal/mol] | Tm [2] [°C] |
| --- | --- | --- |
| GGCATGGGAAACCATGTC (.(((((....))))).) | -26.6 | 52.5 |
| GGCATTCGAAAGAACGCC (((.(((....))).))) | -45.2 | 50.6 |
| GGCATTGGAAACAACGCC (((.(((....))).))) | -34.4 | 44.6 |
| GGCCAACGAAAGTTAGCC (((.(((....))).))) | -29.1 | 50.1 |
| GGCCAAGAAATTGGCC ((((((....)))))) | -40.1 | 64.4 |
| GGCCAAGGAAACTCGGCC ((((.((....)).)))) | -34 | 50.7 |
| GGCCAAGGAAACTTGACC ((.((((....)))).)) | -30.3 | 43.1 |
| GGCCACACGAAAGTGGCC (((..(((....)))))) | -39.1 | 67.5 |
| GGCCACCGAAAGGTAGCC (((.(((....))).))) | -38.3 | 57.5 |
| GGCCACGAAAGTGAAGCC ((((((....)))..))) | -31.9 | 53.5 |
| GGCCACGAAAGTGACGCC ((((((....)))..))) | -21.7 | 52.1 |
| GGCCACGAAAGTGCCGCC ((((((....)))..))) | -32 | 59.8 |
| GGCCACGAAAGTGCGGCC ((((((....)))..))) | -39.6 | 55.6 |
| GGCCACGGAAACGCGACC ((.(.((....)).).)) | -25.8 | 36.7 |
| GGCCAGCGAAAGCTCGCC (((.(((....))).))) | -38.9 | 53.4 |
| GGCCAGGGAAACCCAGCC (((..((....))..))) | -30.5 | 42.1 |
| GGCCAGGGAAACCTGGTC (.(((((....))))).) | -33.5 | 57.6 |
| GGCCAGGGAAACTTGGCC (((((.(....).))))) | -35.7 | 57 |
| GGCCATGGAAACGTGGCC (((((.(....).))))) | -52.1 | 62 |
| GGCCCACGAAAGTGTGCC (((.(((....))).))) | -49.1 | 58.1 |
| GGCCCAGGAAACTAGGCC ((((.((....)).)))) | -30.3 | 48.1 |
| GGCCCCCGAAAGGGCGCC (((.(((....))).))) | -24.8 | 58.3 |
